# Screening results: PubChem BioAssay, The Scripps Research Institute Molecular Screening Center
# NPY-Y2 PAM-ag: human NPY-Y2 potentiation or agonism, primary screen | P49146 | AID 1359 | activation, % at 3.6 µM | 0.45% of 220,000 active | cells expressing NPY-Y2, potentiator/agonist read-out; in the data active means activation above about 27%;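 further: cells stimulated with NPY near EC25 plus isoproterenol at EC100; 0% = vehicle plus submaximal agonist and 100% = vehicle plus saturating agonist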
# NPY-Y2 antag: antagonists of human neuropeptide Y receptor Y2; AID 793; NPY-Y2 expressing cells, antagonist mode; inhibition, % at 2.7 µM; 0.99% of 140,000 active; in the data active means inhibition above about 17%;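 further: 0% = vehicle with agonist challenge and 100% = reference antagonist with challenge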
# S1P4 antag: antagonists of human S1P4 receptor. O95977. S1P4-expressing cells, antagonist mode, reporter read-out. inhibition, % at 4.98 µM. 0.26% of 220,000 active; in the data active means inhibition above about 29%;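 further: 0% = wells stimulated with agonist and 100% = vehicle wells without agonist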
# Target sequence (O95977 whole entry, looked up): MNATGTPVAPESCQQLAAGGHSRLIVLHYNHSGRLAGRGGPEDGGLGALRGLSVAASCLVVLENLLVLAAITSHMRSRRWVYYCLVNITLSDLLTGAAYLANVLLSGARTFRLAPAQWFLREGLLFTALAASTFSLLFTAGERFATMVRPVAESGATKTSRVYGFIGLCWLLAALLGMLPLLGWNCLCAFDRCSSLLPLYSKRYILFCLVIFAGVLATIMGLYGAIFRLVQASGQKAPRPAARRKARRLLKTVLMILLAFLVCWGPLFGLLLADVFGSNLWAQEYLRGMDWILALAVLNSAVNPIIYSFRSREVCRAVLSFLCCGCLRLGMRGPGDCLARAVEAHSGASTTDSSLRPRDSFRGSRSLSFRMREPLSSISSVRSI
# NPY Y1 blocker: NPY-Y1 (human) receptor antagonism; P25929; HEK293-CNG Y1 cells, membrane potential fluorescence; NPY at EC95, then isoproterenol; inhibition, % at 3.6 µM; 1% of 200,000 active; AID 1040;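 active means inhibition above the campaign mean inhibition of all tested compounds plus 3 SD, cut at about 20% in these data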;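 further: 0% = DMSO wells given NPY plus isoproterenol and 100% = isoproterenol alone without NPY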
#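 Benchmarks – high control isoproterenol alone, low control NPY with isoproterenol · Material – HEK293 Y1/CNG channel cell line · Times – dye 3 h, compound 60 min room temperature, stimulation 45 min · Probe or stimulus – NPY (25 nM), isoproterenol (1 µM), Ro 20-1724 (25 µM) · Evaluation – % inhibition of NPY effect · Signal – fluorescence, membrane potential probe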
# NPY1 pot ag: potentiates or activates human NPY-Y1 receptor | P25929 | NPY-Y1 expressing cells, potentiator/agonist activation | 0.37% of 220,000 active | activation, % at 3.6 µM; in the data active means activation above about 33%, passing the limit was not always enough;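 further: cells stimulated with NPY at EC10 then isoproterenol at EC100; 0% = low agonist plus stimulus and 100% = saturating agonist plus stimulus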
# S1P4 ag: activates the human S1P4 receptor | O95977 | S1P4-expressing cell line, agonist reporter assay | activation, % at 4.98 µM | 0.35% of 220,000 active | AID 1509; in the data active means activation above about 11%;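 further: 0% = DMSO vehicle and 100% = reference agonist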
# NPY-Y1 antag ct: antagonizes human NPY-Y1, counter-screen to NPY-Y2 antagonists; cell-based NPY-Y1 antagonism counterscreen; shares compounds with NPY-Y2 antag; 19% of 710 active; inhibition, % at 3.6 µM; in the data active means inhibition above about 20%;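 further: cells challenged with NPY then isoproterenol with cAMP sensed through a CNG channel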
# NPY2 antag conf: human NPY-Y2 antagonism, confirmation. shares compounds with NPY-Y2 antag. HEK293 NPY-Y2 CNG channel, membrane potential fluorescence. inhibition, % at 2.8 µM. 32% of 710 active. AID 1257;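 active means mean inhibition of triplicate wells above the hit cutoff set in the primary screen, cut at about 17% in these data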;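 further: 0% = DMSO with NPY challenge and 100% = BIIE0246 high control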
# An asterisk follows results filed as active; . = no result shown. Rows were chosen to be rich in hits. Some 2.4% of all compounds tested hit in one or more screens of this group.
SMILES,NPY-Y2 PAM-ag,NPY-Y2 antag,S1P4 antag,NPY Y1 blocker,NPY1 pot ag,S1P4 ag,NPY-Y1 antag ct,NPY2 antag conf
Cc1ccc2c(C)c(C(=O)Nc3c(C)n(C)n(-c4ccccc4)c3=O)oc2c1,-8,2,-20,2,-5,1,.,.
CCOC(=O)c1c(NC(=O)CSc2nnc(C)s2)sc2c1CCC(C)C2 (configuration not stated),8,23*,-7,5,-19,0,25*,14
OCCN1CCN(c2nc(NCc3ccco3)c3ccccc3n2)CC1,-19,7,-33,12,-40,5,.,.
COc1ccc(-c2cc(C(=O)N3CCCc4ccccc43)no2)cc1,-10,5,0,6,-14,-2,.,.
COc1ccc(C(=O)CN2C3=NCCCN3c3ccccc32)cc1OC,6,2,-10,-2,10,3,.,.
O=C(NC1CCCCC1)C(c1cccs1)N(C(=O)C(F)(F)F)c1ccccc1 (configuration not stated),3,4,-12,8,-14,-1,.,.
COc1ccc(OC)c(-c2csc(N3CCC(c4ccccc4)CC3)n2)c1,5,.,1,2,13,0,.,.
Cc1[nH]n(-c2ccc([N+](=O)[O-])cc2)c(=O)c1C=NCCN1CCN(C(=O)c2ccc(Br)cc2)CC1,-2,-1,-14,-4,-15,-4,.,.
Nc1ccc2nc(SCc3ccc([N+](=O)[O-])cc3)sc2c1,-6,0,-16,4,0,3,.,.
O=C1OCCC1Sc1nc2cc(Cl)ccc2s1 (configuration not stated),-24,23*,-22,16,-21,-1,10,12
COc1ccc(/C=C2\CCc3ccccc3C2=O)cc1Cn1nc(C)cc1C,-10,18*,-20,8,9,2,9,4
CCCSc1cc(=O)n(-c2ccccc2)nc1C(=O)OCC,7,19*,2,3,-8,-2,2,1
CCSc1nnc2c(n1)OC1(CCCC1)Nc1ccccc1-2,7,4,-30,6,3,-2,.,.
CCn1c(/C=C/Nc2ccccc2)[n+](CC)c2cc(Cl)c(Cl)cc21,4,35*,-13,8,0,0,13,15
CCOc1ccc(C(=O)Nc2ccc(Cc3ccncc3)cc2)cc1Br,7,.,-5,-1,14,1,.,.
Cc1ccc(C(=O)N/C(=C\c2ccc(C)o2)C(=O)O)cc1,5,.,9,.,-1,-1,.,.
CCOC(=O)C1(CC2CCCCO2)CCN(Cc2nccn2-c2cccc(C)c2)CC1 (configuration not stated),-4,.,6,8,1,0,.,.
CCCNC(=O)COC(=O)/C=C/c1ccc2c(c1)OCO2,-12,24*,-12,9,-15,2,11,7
CCN(CC)CCN(C(=O)Cn1nnc(-c2ccc(OC)c(OC)c2)n1)C(C(=O)NC1CCCC1)c1ccc(F)cc1 (configuration not stated),-20,12,-7,16,-30,3,.,.
O=C(NC1CCCCC1)c1cc(-c2ccccn2)nc2ccccc12,-49,.,-4,12,-23,0,.,.
COc1ccccc1Oc1ccc2c(c1)C(=O)N(c1ccc(O)cc1)C2=O,23,18*,-30,4,19,2,4,14
Cn1c(-c2sc3ccccc3c2Cl)n[nH]c1=S,-26,17*,1,18,-30,-1,15,12
CC(=O)C1=C(O)C(=O)N(c2cccnc2)C1c1cccc([N+](=O)[O-])c1 (configuration not stated),-1,.,-19,.,-3,2,.,.
CCn1c(/C=C/c2ccccc2)nc2ccccc21,-14,9,-15,12,-25,2,.,.
CC(=O)Nc1ccccc1NC(=O)c1ccccc1,1,.,-21,-4,-19,-2,.,.
SMILES,NPY-Y2 PAM-ag,NPY-Y2 antag,S1P4 antag,NPY Y1 blocker,NPY1 pot ag,S1P4 ag,NPY-Y1 antag ct,NPY2 antag conf
COc1ccc(Cn2c(/C=C/c3ccccc3)nc3ccccc32)cc1,-45,36*,-16,16,-59,-2,14,24*
Cc1ncc([N+](=O)[O-])n1Cc1cccc(F)c1,2,.,-14,-1,-2,2,.,.
Cc1cccc(NC(=O)c2sc(Cl)nc2C)c1C,1,18*,-18,-3,2,-1,-1,2
COc1ccccc1CNC(=O)CSc1ccc(C)cc1,13,28*,-3,5,-20,0,0,4
CC[n+]1c(/C=C(\C)SC)sc2ccccc21,-1,2,-13,-4,10,2,.,.
COC(=O)c1ccc(C(=O)O)nc1,3,.,-3,.,-9,0,.,.
Fc1ccc(C(c2nnnn2Cc2cccs2)N2CCN(c3ccccc3)CC2)cc1 (configuration not stated),-4,19*,-17,9,-60,0,14,5
NC(=O)CSc1nnc(-c2ccccn2)n1Cc1ccco1,-6,.,-8,.,0,2,.,.
CCOC(=O)C1CCCN(Cc2ccccc2C)C1 (configuration not stated),1,17*,-3,1,9,2,0,0
CC1CCN(CCCNC(=O)c2ccc(CSCc3cccc(Cl)c3)o2)CC1,-7,17*,-5,12,-24,0,9,12
CCOC(=O)CSc1ncc(OC)c(Sc2ccc(Cl)cc2)n1,-19,21*,-4,14,-34,-2,4,9
CCC(c1nnnn1Cc1ccc2c(c1)OCO2)N1CCN(c2ccccc2)CC1 (configuration not stated),-41,18*,6,20,-24,-1,13,8
O=S(=O)(N/N=C\c1ccc2c(c1)OCO2)c1ccc(Cl)cc1,-16,5,-3,4,-9,-1,.,.
CC(=O)c1ccc(N2Cc3ccccc3/C2=N\C(=O)Nc2ccc(Cl)cc2)cc1,6,24*,-16,6,15,2,109*,151*
COc1ccccc1-c1noc(-c2ccccc2C(=O)Nc2ccccc2)n1,-6,24*,3,23*,-36,0,.,.
O=C(Nc1nc2ccccc2n1CCOc1ccccc1)c1ccco1,-31,11,-2,9,-56,2,.,.
COc1ccc(CCN(C)C2CC(=O)N(c3ccccc3)C2=O)cc1OC (configuration not stated),8,.,-12,.,20,-1,.,.
COc1ccc(-n2nc(C(=O)Nc3ccc4c(c3)OCO4)c3ccccc3c2=O)cc1,-7,23*,-33,0,-9,1,12,21*
Nc1nc(CCl)nc(Nc2ccc3ccccc3c2)n1,-12,.,26,.,-10,3,.,.
